Calls of active or inactive are those of the source. The rule behind the calls is not given here.
Key:
Plasmodium falciparum [1] = assay: Antiplasmodial activity against Plasmodium falciparum 3D7 infected in […] after 72 hrs by SYBR green assay; assay type: functional, organism-based; conditions: 3D7, 72 h
[2] = Plasma protein binding in dog by LC-MS/MS analysis; assay type: ADME, cell-free, Canis lupus familiaris; conditions: read-out: PPB (converted)
Salmonella typhimurium [3] = assay: Mutagenic activity in S9-induced Salmonella typhimurium 100 up to 100 uM by Ames test; assay type: toxicity, organism-based; conditions: salmonella enterica subsp. enterica serovar typhimurium
Canis familiaris [4] = assay: Oral bioavailability in dog at 3 mg/kg by LC-MS/MS analysis; assay type: ADME, organism-based, Canis lupus familiaris; conditions: in vivo
Cytochrome P450 2C9 = Cytochrome P450 2C9 (Homo sapiens, UniProt P11712); assay: Inhibition of human CYP2C9 using diclofenac as substrate after 10 mins by LC-MS/MS analysis; assay type: ADME
Sequence of Cytochrome P450 2C9 (P11712 whole entry): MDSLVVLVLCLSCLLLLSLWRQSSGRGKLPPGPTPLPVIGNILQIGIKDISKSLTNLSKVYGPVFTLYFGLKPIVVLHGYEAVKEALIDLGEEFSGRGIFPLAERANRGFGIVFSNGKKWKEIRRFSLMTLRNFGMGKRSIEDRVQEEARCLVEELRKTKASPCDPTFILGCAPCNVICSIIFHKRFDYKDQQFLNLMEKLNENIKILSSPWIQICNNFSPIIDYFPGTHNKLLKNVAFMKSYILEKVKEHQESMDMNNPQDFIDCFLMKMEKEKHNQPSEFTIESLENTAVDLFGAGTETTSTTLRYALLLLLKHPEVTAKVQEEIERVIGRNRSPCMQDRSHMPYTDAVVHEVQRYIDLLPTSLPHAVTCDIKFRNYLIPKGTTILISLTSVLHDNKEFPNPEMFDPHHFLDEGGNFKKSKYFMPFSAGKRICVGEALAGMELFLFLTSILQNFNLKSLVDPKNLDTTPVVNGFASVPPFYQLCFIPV

Canis familiaris [5] = assay: AUC (0 to infinity) in dog at 3 mg/kg, po by LC-MS/MS analysis; assay type: ADME, organism-based, Canis lupus familiaris, Plasma; design: time infinity, dose 3 mg/kg, route oral; conditions: in vivo
[6] = Clearance in human liver microsomes by LC-MS/MS analysis; assay type: ADME, Microsome
In short: (§1)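 Liver microsome incubation. Predicted clearance is derived from a well-stirred model corrected for microsomal and protein binding.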

[7] = AUC (0 to infinity) in rat at 3 mg/kg, po by LC-MS/MS analysis; assay type: ADME, organism-based; design: time infinity, dose 3 mg/kg, route oral; conditions: plasma
Cytochrome P450 2D6 = Cytochrome P450 2D6 (Homo sapiens, UniProt P10635); assay: Inhibition of human CYP2D6 using bufuralol as substrate after 10 mins by LC-MS/MS analysis; assay type: ADME
Sequence of Cytochrome P450 2D6 (P10635 whole entry): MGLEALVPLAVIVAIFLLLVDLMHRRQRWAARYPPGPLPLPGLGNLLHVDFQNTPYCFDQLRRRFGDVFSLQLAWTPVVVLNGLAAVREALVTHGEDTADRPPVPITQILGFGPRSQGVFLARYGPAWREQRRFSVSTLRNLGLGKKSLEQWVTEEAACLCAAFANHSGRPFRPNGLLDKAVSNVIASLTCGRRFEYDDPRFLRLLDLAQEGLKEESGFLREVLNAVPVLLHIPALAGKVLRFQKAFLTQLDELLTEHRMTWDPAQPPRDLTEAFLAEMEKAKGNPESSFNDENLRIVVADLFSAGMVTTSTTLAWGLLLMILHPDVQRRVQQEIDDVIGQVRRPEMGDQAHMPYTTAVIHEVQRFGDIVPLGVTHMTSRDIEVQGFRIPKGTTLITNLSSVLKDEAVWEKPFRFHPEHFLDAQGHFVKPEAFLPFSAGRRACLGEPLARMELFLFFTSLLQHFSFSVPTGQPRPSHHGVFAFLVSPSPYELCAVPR

Cytochrome P450 3A4 = Cytochrome P450 3A4 (Homo sapiens, UniProt P08684); assay: Inhibition of human CYP3A4 using midazolam as substrate after 5 mins by LC-MS/MS analysis; assay type: ADME
Sequence of Cytochrome P450 3A4 (P08684 whole entry): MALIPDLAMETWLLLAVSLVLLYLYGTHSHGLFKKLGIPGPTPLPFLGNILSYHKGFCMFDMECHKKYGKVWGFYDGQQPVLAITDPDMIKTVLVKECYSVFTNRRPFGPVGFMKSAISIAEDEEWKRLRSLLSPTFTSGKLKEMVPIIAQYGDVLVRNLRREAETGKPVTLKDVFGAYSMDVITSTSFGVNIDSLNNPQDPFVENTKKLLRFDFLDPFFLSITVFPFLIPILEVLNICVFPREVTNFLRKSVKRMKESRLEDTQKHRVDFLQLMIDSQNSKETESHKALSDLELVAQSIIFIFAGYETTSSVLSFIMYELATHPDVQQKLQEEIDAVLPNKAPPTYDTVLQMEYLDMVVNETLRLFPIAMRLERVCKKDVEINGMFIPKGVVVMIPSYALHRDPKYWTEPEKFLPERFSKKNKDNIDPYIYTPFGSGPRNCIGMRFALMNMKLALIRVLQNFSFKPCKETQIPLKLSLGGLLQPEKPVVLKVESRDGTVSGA

[8] = Unbound fraction in human plasma; assay type: ADME, cell-free
[9] = Cmax in rat at 3 mg/kg, po by LC-MS/MS analysis; assay type: ADME, organism-based; design: dose 3 mg/kg, route oral; conditions: in vivo
[10] = Cmax in dog at 3 mg/kg, po by LC-MS/MS analysis; assay type: ADME, organism-based, Canis lupus familiaris; design: dose 3 mg/kg, route oral; conditions: in vivo
Cytochrome P450 2C19 = Cytochrome P450 2C19 (Homo sapiens, UniProt P33261); assay: Inhibition of human CYP2C19 using S-mephenytoin as substrate after 45 mins by LC-MS/MS analysis; assay type: ADME
Sequence of Cytochrome P450 2C19 (P33261 whole entry): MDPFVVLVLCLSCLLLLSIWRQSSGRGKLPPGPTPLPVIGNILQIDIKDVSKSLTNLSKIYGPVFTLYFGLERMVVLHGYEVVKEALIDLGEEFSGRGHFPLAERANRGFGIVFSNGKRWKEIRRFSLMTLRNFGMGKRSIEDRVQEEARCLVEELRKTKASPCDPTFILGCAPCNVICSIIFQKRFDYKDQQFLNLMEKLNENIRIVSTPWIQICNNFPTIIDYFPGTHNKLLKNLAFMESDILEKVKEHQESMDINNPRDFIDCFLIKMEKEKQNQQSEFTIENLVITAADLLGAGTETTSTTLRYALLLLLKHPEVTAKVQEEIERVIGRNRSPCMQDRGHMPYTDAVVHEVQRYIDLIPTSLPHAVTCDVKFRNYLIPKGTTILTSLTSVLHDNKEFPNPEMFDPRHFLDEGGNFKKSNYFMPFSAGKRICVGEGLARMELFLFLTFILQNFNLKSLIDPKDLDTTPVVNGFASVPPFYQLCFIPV

[11] = Toxicity in po dosed rat administered qd for 7 days measured after 7 days washout period; assay type: organism-based; conditions: in vivo
In short: (§2)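 Rats dosed orally once daily for 7 days at 0 (control), 50, 150, 450 and 600 mg/kg, then a 7-day washout. NOAEL determined, with Cmax and AUC reported at that exposure.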

[12] = Cmax in rat at 50 to 600 mg/kg, po qd for 7 days measured after 7 days washout period; assay type: ADME, organism-based; design: dose 50-600 mg/kg, route oral; conditions: in vivo; in short: as §2
[13] = AUC (0 to infinity) in rat at 1 mg/kg, iv by LC-MS/MS analysis; assay type: ADME, organism-based; design: time infinity, dose 1 mg/kg, route intravenous; conditions: plasma
[14] = Plasma protein binding in human by LC-MS/MS analysis; assay type: ADME, cell-free; conditions: read-out: PPB (converted)
[15] = Permeability of the compound by parallel artificial membrane permeation assay; assay type: ADME; conditions: PAMPA; read-out: permeability
Plasmodium falciparum [16] = assay: Antiplasmodial activity against Plasmodium falciparum Dd2 infected in […] after 72 hrs by SYBR green assay; assay type: functional, organism-based; conditions: Dd2, 72 h
[17] = Volume of distribution at steady state in dog at 1 mg/kg, iv by LC-MS/MS analysis; assay type: ADME, organism-based, Canis lupus familiaris; design: dose 1 mg/kg, route intravenous; conditions: in vivo, read-out: Vdss
[18] = Oral bioavailability in rat at 3 mg/kg by LC-MS/MS analysis; assay type: ADME, organism-based; conditions: in vivo
Salmonella typhimurium [19] = assay: Mutagenic activity in Salmonella typhimurium 100 up to 100 uM by Ames test; assay type: toxicity, organism-based; conditions: salmonella enterica subsp. enterica serovar typhimurium
Plasmodium berghei [20] = assay: Antimalarial activity against Plasmodium berghei ANKA infected in orally dosed mouse model compound administered at 9 hrs post-infection on first day followed by bid for subsequent 3 days; assay type: functional; conditions: po
In short: (§3)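 Oral dosing in mouse malaria models. Efficacy is expressed as ED50, ED90 and ED99 in mg/kg/day.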

[21] = Clearance in rat at 1 mg/kg, iv by LC-MS/MS analysis; assay type: ADME, organism-based; design: dose 1 mg/kg, route intravenous; conditions: in vivo
[22] = target: T1, Dihydroorotate dehydrogenase (Plasmodium falciparum, UniProt Q54A96); assay: Inhibition of Plasmodium falciparum DHODH after 20 mins by 2,6-dichloroindophenol-reduction based assay
T1 sequence (Q54A96 whole entry): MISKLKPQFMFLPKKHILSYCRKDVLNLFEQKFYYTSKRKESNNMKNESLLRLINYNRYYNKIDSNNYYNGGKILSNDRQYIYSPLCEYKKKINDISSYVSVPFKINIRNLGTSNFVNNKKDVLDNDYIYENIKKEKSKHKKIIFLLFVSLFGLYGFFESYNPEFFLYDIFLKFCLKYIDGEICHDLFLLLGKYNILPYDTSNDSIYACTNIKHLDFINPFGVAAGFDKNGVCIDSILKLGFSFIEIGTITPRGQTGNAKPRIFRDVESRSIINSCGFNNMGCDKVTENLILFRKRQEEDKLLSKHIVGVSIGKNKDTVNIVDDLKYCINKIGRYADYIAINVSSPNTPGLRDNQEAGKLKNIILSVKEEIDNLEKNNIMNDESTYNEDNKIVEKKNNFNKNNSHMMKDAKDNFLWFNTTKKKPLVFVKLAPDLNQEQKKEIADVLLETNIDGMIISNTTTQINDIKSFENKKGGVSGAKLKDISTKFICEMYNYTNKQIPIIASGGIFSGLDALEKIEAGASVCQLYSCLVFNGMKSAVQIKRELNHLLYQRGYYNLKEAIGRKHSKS

Plasmodium vivax = assay: Inhibition of Plasmodium vivax DHODH after 20 mins by 2,6-dichloroindophenol-reduction based assay
[23] = Plasma protein binding in mouse by LC-MS/MS analysis; assay type: ADME, cell-free; conditions: read-out: PPB (converted)
Cytochrome P450 1A2 = target: T2, Cytochrome P450 1A2 (Homo sapiens, UniProt P05177); assay: Inhibition of human CYP1A2 using phenacetin as substrate after 10 mins by LC-MS/MS analysis; assay type: ADME
T2 sequence (P05177 whole entry): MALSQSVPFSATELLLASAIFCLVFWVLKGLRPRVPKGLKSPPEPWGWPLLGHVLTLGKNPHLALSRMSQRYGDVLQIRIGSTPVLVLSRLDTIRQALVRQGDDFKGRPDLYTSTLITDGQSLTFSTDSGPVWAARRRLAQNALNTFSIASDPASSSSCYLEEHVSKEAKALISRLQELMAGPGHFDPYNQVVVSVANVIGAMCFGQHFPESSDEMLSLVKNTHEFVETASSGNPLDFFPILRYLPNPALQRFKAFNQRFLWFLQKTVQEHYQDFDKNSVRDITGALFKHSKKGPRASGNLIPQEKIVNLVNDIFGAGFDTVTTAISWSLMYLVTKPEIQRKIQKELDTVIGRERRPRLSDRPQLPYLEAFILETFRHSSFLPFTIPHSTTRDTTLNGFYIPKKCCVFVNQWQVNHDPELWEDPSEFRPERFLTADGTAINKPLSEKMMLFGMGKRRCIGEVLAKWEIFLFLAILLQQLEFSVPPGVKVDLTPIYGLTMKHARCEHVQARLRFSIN

Salmonella typhimurium [24] = assay: Mutagenic activity in Salmonella typhimurium 1535 up to 100 uM by Ames test; assay type: toxicity, organism-based; conditions: salmonella enterica subsp. enterica serovar typhimurium
Plasmodium falciparum [25] = assay: Antimalarial activity against Plasmodium falciparum 3D70087/N9 infected in po dosed NOD-scid IL-2Rgamma-null mouse model compound administered bid for 4 to 7 days by FACS analysis; assay type: functional; conditions: 3D7 0087/N9, 4TO7, po; in short: as §3
Plasmodium berghei [26] = assay: Inhibition of Plasmodium berghei DHODH after 20 mins by 2,6-dichloroindophenol-reduction based assay
[27] = Clearance in mouse liver microsomes by LC-MS/MS analysis; assay type: ADME, Microsome; in short: as §1
[28] = Half life in dog at 1 mg/kg, iv by LC-MS/MS analysis; assay type: ADME, organism-based, Canis lupus familiaris; design: dose 1 mg/kg, route intravenous; conditions: in vivo
[29] = Half life in rat at 1 mg/kg, iv by LC-MS/MS analysis; assay type: ADME, organism-based; design: dose 1 mg/kg, route intravenous; conditions: in vivo
Salmonella typhimurium [30] = assay: Mutagenic activity in Salmonella typhimurium TA98 up to 100 uM by Ames test; assay type: toxicity, organism-based; conditions: salmonella enterica subsp. enterica serovar typhimurium
Salmonella typhimurium [31] = assay: Mutagenic activity in S9-induced Salmonella typhimurium 1535 up to 100 uM by Ames test; assay type: toxicity, organism-based; conditions: salmonella enterica subsp. enterica serovar typhimurium
[32] = Plasma protein binding in rat by LC-MS/MS analysis; assay type: ADME, cell-free; conditions: read-out: PPB (converted)
Canis familiaris [33] = assay: AUC (0 to infinity) in dog at 1 mg/kg, iv by LC-MS/MS analysis; assay type: ADME, organism-based, Canis lupus familiaris, Plasma; design: dose 1 mg/kg, route intravenous, time infinity; conditions: in vivo
[34] = AUC in rat at 50 to 600 mg/kg, po qd for 7 days measured after 7 days washout period; assay type: ADME, organism-based; design: dose 50-600 mg/kg, route oral; conditions: plasma; in short: as §2
[35] = Volume of distribution at steady state in rat at 1 mg/kg, iv by LC-MS/MS analysis; assay type: ADME, organism-based; design: dose 1 mg/kg, route intravenous; conditions: in vivo, read-out: Vdss
[36] = Clearance in dog at 1 mg/kg, iv by LC-MS/MS analysis; assay type: ADME, organism-based, Canis lupus familiaris; design: dose 1 mg/kg, route intravenous; conditions: in vivo
Salmonella typhimurium [37] = assay: Mutagenic activity in S9-induced Salmonella typhimurium TA98 up to 100 uM by Ames test; assay type: toxicity, organism-based; conditions: salmonella enterica subsp. enterica serovar typhimurium
[38] = target: Voltage-gated inwardly rectifying potassium channel KCNH2 (Homo sapiens, UniProt Q12809); assay: Inhibition of human ERG expressed in CHOK1 cells by whole cell voltage clamp assay; assay type: cell-based, CHO-K1
Sequence of Voltage-gated inwardly rectifying potassium channel KCNH2 (Q12809 whole entry): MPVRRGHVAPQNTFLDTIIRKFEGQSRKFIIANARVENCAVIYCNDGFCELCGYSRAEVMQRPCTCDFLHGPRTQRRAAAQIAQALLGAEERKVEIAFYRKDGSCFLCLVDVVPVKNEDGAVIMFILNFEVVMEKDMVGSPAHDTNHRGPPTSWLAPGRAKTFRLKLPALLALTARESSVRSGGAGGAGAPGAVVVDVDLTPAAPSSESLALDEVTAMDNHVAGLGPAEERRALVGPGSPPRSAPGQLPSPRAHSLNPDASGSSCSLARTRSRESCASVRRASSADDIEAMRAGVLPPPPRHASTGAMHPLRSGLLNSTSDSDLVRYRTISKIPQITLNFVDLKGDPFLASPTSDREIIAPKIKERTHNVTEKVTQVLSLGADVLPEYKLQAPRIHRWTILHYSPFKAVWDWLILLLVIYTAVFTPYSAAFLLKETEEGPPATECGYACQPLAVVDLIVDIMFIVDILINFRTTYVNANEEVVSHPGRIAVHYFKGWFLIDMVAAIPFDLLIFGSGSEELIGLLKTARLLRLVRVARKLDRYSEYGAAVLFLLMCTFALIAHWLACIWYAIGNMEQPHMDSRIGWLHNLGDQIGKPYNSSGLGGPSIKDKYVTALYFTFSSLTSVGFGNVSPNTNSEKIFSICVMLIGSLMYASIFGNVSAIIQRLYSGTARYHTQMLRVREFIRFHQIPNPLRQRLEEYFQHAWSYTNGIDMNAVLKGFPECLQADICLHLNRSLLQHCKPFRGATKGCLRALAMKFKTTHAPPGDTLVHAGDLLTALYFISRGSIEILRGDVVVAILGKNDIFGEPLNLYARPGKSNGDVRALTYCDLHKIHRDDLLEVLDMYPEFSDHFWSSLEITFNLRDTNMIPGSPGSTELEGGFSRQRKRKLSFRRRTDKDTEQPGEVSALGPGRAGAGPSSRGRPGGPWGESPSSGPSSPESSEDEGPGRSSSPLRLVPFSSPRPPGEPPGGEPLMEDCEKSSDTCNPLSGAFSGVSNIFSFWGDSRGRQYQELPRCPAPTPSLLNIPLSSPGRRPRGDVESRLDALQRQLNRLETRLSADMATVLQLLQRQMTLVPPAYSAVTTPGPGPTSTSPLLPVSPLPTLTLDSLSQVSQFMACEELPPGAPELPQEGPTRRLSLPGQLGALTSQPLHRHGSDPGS

Compound: Cc1nc2c(C#N)cccc2n1-c1ccc(C(=O)NC2CC2)s1
- IC50 (Plasmodium falciparum [1]): 7 nM
- fraction unbound [2]: 0.312
- Activity (Salmonella typhimurium [3]): Non-toxic
- F (Canis familiaris [4]): 19%
- IC50 (Cytochrome P450 2C9): > 10000 nM
- AUC (Canis familiaris [5]): 359 ng·h/mL
- CLhep predicted [6]: < 4 mL/min/kg
- AUC(0-inf) [7]: 1040 ng·h/mL
- IC50 (Cytochrome P450 2D6): > 10000 nM
- IC50 (Cytochrome P450 3A4): > 10000 nM
- fraction unbound [8]: 0.11
- Cmax [9]: 618 ng/mL
- Cmax [10]: 1110 ng/mL
- IC50 (Cytochrome P450 2C19): > 10000 nM
- NOAEL at 168 h [11]: > 600 mg/kg
- Cmax [12]: 29000 ng/mL
- AUC(0-inf) [13]: 703 ng·h/mL
- fraction unbound [14]: 0.112
- Papp [15]: 49 ×10⁻⁶ cm/s
- IC50 (Plasmodium falciparum [16]): 10 nM
- Vd [17]: 0.279 L/kg
- bioavailability [18]: 49%
- Activity (Salmonella typhimurium [19]): Non-toxic
- ED50 (Plasmodium berghei [20]): 13 mg/kg/day
- ED90 (Plasmodium berghei [20]): 28 mg/kg/day
- ED99 (Plasmodium berghei [20]): 62 mg/kg/day
- clearance [21]: 24 mL/min/kg
- IC50 [22]: 40 nM
- inhibition (Plasmodium vivax): Active
- fraction unbound [23]: 0.182
- IC50 (Cytochrome P450 1A2): > 10000 nM
- Activity (Salmonella typhimurium [24]): Non-toxic
- ED50 (Plasmodium falciparum [25]): 13 mg/kg/day
- ED90 (Plasmodium falciparum [25]): 27 mg/kg/day
- ED99 (Plasmodium falciparum [25]): 60 mg/kg/day
- inhibition (Plasmodium berghei [26]): Active
- CLhep predicted [27]: 26 mL/min/kg
- half-life [28]: 31.2 min
- half-life [29]: 51 min
- Activity (Salmonella typhimurium [30]): Non-toxic
- Activity (Salmonella typhimurium [31]): Non-toxic
- fraction unbound [32]: 0.22
- AUC (Canis familiaris [33]): 1500 ng·h/mL
- AUC at 168 h [34]: 328000 ng·h/mL
- Vd [35]: 0.995 L/kg
- clearance [36]: 6.7 mL/min/kg
- Activity (Salmonella typhimurium [37]): Non-toxic

Compound: Cc1nc2cc(OC(F)(F)F)ccc2n1-c1ccc(C(=O)NC2CC2)s1
- IC50 (Plasmodium falciparum [1]): 7 nM
- CLhep predicted [6]: 7 mL/min/kg
- IC50 (Cytochrome P450 2D6): 100 nM
- IC50 (Plasmodium falciparum [16]): 9 nM
- IC50 [22]: 22 nM
- inhibition (Plasmodium vivax): Active
- inhibition (Plasmodium berghei [26]): Active
- CLhep predicted [27]: 43 mL/min/kg
- IC50 [38]: < 2800 nM
